Laboratory results as given in ChEMBL document CHEMBL4706499, “PTG-0861: A novel HDAC6-selective inhibitor as a therapeutic strategy in acute myeloid leukaemia” (Eur J Med Chem, 2020).
Active and inactive are the calls of the source. The rule behind the calls is not given here.

Experiments:
[1] = molecular target: T1, Protein deacetylase HDAC6 (Homo sapiens) (UniProt Q9UBN7); experiment: Inhibition of HDAC6 in human HeLa cells assessed as increase in acetylated alpha tubulin at 0.1 uM measured after 6 hrs by Immunofluorescent assay
T1 sequence (whole entry): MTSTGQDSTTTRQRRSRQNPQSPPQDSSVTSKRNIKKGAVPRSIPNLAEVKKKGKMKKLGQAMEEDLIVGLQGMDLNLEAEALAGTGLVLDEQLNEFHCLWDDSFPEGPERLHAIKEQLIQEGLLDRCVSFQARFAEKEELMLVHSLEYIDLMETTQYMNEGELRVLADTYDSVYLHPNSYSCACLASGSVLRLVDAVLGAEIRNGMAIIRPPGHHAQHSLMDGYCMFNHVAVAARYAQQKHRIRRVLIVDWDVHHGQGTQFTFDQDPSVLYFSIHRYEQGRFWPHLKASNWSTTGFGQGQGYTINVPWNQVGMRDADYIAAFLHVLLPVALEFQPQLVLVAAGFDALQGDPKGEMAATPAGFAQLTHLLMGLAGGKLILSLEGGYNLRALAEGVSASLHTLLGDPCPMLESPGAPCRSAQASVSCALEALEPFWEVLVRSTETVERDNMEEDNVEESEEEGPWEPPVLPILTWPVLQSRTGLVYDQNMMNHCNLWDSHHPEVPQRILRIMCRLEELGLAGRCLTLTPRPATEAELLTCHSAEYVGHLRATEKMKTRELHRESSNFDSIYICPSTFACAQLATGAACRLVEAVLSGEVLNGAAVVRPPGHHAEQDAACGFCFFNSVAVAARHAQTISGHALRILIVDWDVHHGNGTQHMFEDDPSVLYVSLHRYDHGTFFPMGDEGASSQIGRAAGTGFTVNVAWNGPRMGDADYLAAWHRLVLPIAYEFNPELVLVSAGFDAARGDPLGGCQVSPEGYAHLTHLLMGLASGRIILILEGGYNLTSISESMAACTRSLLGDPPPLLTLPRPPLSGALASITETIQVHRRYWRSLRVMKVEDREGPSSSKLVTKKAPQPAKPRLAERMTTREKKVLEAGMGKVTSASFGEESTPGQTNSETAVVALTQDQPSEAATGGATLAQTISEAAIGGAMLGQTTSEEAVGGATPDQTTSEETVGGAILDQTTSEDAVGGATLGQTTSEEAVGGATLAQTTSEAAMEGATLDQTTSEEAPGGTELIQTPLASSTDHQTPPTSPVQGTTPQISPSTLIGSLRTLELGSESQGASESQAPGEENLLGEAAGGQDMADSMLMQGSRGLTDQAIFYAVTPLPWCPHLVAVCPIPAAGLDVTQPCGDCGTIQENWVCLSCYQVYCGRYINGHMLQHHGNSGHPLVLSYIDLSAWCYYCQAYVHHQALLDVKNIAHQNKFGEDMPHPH

[2] = molecular target: T2, Polyamine deacetylase HDAC10 (Homo sapiens, UniProt Q969S8); experiment: Inhibition of recombinant full length human HDAC10 expressed in SF9 baculovirus using FAM- labelled acetylated peptide as substrate measured by Electrophoretic mobility shift assay
T2 sequence (Q969S8 whole entry): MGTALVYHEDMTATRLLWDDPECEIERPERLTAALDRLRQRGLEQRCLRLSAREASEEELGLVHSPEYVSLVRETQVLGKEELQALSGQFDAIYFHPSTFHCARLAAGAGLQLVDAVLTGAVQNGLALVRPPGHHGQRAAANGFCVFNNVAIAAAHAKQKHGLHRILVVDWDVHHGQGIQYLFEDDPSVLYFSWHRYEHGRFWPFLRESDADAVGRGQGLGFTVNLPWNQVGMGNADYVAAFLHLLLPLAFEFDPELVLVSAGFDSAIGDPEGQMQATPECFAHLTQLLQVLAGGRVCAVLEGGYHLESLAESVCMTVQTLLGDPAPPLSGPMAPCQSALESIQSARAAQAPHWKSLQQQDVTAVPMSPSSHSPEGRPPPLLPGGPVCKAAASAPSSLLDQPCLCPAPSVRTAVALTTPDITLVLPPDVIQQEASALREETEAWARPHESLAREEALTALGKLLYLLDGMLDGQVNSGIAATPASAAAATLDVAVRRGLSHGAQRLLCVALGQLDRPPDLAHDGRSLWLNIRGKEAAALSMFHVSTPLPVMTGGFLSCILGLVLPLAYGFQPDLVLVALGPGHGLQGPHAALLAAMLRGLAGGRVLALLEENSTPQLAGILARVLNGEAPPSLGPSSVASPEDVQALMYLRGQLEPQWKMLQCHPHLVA

[3] = test system: MM1.S; experiment: Cytotoxicity against human MM1.S cells measured after 72 hrs by spectrophotometer method; type: functional, cell-based
[4] = molecular target: T3, Histone deacetylase 11 (Homo sapiens, UniProt Q96DB2); experiment: Inhibition of recombinant full length human HDAC11 expressed in SF9 baculovirus using FAM- labelled acetylated peptide as substrate measured by Electrophoretic mobility shift assay
T3 sequence (Q96DB2 whole entry): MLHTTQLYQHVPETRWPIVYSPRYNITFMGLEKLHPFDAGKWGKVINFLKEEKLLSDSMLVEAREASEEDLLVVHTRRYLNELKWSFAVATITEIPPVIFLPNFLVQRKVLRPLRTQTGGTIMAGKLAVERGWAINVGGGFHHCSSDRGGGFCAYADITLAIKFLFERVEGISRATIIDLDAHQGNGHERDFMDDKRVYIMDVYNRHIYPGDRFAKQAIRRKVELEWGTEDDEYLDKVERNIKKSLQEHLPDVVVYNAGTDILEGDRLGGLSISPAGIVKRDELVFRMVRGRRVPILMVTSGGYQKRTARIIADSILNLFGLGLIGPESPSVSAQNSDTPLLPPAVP

[5] = molecular target: Histone deacetylase 4 (Homo sapiens, UniProt P56524); experiment: Inhibition of recombinant full length human HDAC4 expressed in SF9 baculovirus using FAM- labelled acetylated peptide as substrate measured by Electrophoretic mobility shift assay
[6] = Cytotoxicity against human MRC9 cells measured after 72 hrs by spectrophotometer method; type: cell-based; settings: MRC9, 72 h
[7] = test system: MV4-11; experiment: Induction of apoptosis in human MV4-11 cells assessed as late apoptotic cells at 0.5 microM measured after 18 hrs by Annexin V/Propidium iodide stain based Flow cytometry assay (reference value: 4.91%); type: functional
[8] = test system: MV4-11; experiment: Induction of apoptosis in human MV4-11 cells assessed as late apoptotic cells at 4 microM measured after 18 hrs by Annexin V/Propidium iodide stain based Flow cytometry assay (reference value: 4.91%); type: functional
[9] = test system: MV4-11; experiment: Induction of apoptosis in human MV4-11 cells assessed as viable cells at 1 microM measured after 18 hrs by Annexin V/Propidium iodide stain based Flow cytometry assay (reference value: 53.27%); type: functional; settings: read-out: Activity
[10] = Half life in CD1 mouse at 20 mg/kg, ip measured after 24 hrs by LC/MS/MS method; type: ADME, organism-based; settings: in vivo
[11] = Efflux ratio of apparent permeability in human Caco2 cells measured after 2 hrs by LC-MS/MS method; type: ADME, cell-based; settings: Caco-2
Outline: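 Bidirectional Caco-2 permeability was measured as Papp in the apical-to-basolateral and basolateral-to-apical directions. The efflux ratio was calculated from the two directional Papp values.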

Histone deacetylase 4, sequence (P56524 whole entry): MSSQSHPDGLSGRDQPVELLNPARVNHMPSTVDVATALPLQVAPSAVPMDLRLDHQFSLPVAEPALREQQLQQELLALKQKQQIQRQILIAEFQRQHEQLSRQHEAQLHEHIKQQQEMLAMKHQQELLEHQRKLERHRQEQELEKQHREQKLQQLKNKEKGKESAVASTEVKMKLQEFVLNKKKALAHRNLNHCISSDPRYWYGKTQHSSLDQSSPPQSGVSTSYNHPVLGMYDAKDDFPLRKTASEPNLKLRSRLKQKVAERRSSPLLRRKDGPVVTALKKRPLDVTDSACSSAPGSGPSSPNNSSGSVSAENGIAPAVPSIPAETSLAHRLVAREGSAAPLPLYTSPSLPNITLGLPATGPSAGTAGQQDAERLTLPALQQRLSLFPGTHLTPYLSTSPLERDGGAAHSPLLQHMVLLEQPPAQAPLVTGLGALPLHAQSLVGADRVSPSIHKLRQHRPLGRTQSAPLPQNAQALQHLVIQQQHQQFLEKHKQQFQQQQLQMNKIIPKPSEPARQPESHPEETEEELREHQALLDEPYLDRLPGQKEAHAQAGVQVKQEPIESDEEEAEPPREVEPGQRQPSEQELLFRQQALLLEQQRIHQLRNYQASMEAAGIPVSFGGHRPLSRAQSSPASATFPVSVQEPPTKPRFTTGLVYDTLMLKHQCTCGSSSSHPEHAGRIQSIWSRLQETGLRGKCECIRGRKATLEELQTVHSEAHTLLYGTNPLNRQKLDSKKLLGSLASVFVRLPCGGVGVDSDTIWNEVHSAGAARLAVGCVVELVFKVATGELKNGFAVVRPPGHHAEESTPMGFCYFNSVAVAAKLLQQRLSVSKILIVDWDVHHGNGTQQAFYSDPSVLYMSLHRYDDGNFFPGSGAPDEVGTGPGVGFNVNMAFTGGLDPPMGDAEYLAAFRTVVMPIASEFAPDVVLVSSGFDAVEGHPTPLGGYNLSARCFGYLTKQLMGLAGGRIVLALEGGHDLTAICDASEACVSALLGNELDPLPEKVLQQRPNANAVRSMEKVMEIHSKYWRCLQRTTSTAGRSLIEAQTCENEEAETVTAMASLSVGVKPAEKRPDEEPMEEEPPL

inhibition [1]: Active
IC50 [2]: > 1000 nM
IC50 [4]: > 1000 nM
IC50 [5]: > 1000 nM
half-life [10]: 15 min
efflux ratio at 2 h [11]: 0.71
Compound: O=C(NO)c1ccc(CNC(=O)c2c(F)c(F)c(F)c(F)c2F)cc1
IC50 [3]: 1900 nM
IC50 [6]: > 50000 nM
Activity [7]: 7.46%
Activity [8]: 41%
viability at 1 µM [9]: 35.6%
